# Measured values of several laboratories.
# Target: Histamine H1 receptor (HRH1, Homo sapiens, UniProt P35367)
SMILES,test,conditions,Ki
CN(C)CCOC1c2ccccc2CCc2ccccc21,"cell-free assay, radioligand",,1.26 nM
CN(C)c1ccc(/C=C2\CCc3ccc(OCc4ccc(OCCCN5CCCCC5)cc4)cc3C2=O)cc1,"ligand displacement, radioligand",cell membranes,4230 nM
CN1CCN(C2c3ccccc3CCc3ccccc32)CC1,"cell-free assay, radioligand",,2 nM
CCCCCCCNCCCc1ccc([N+](=O)[O-])cc1,"ligand displacement, radioligand",,9200 nM
CN(C)CCOC1c2ccccc2C=Cc2ccccc21,"cell-free assay, radioligand",,0.316 nM
O=C1NC(c2ccccc2)(c2ccccc2)C(=O)N1CCCN1CCCCC1,"ligand displacement, radioligand",cell membranes,6310 nM
CCCCN1CCC(COC(=O)c2ccc(N)c(OCF)c2)CC1,"cell-free assay, radioligand",,> 10000 nM
Cc1nc2cc(OCCCCN3CCN(c4cccc(Cl)c4Cl)CC3)ccc2s1,"ligand displacement, radioligand",,57 nM
CN(C)c1ccc(/C=C2\CCc3ccc(OCCCN4CCCCC4)cc3C2=O)cc1,"ligand displacement, radioligand",cell membranes,2140 nM
N#Cc1cc(Cn2c(N3CCCC3)nc3ccccc32)ccc1F,"cell-free assay, radioligand",,2570 nM
CN(C)c1ccc(/C=C/C=C2\CCc3cc(OCc4ccc(OCCCN5CCCCC5)cc4)ccc3C2=O)cc1,"ligand displacement, radioligand",cell membranes,1370 nM
CNc1nc2cc(OCCCCN3CCC(c4cccc(Cl)c4Cl)CC3)ccc2s1,"ligand displacement, radioligand",,28 nM
CN(C)c1ccc(/C=C/C=C2\CCc3cc(OCCCN4CCCCC4)ccc3C2=O)cc1,"ligand displacement, radioligand",cell membranes,881 nM
CN1CCC(=C2c3ccccc3CCc3cccnc32)CC1,cell-free assay,,0.0631 nM
